From ChEMBL document CHEMBL1255376, “Comparative surveillance study of telavancin activity against recently collected gram-positive clinical isolates from across the United States” (2008)
Values after ≈ are worked out from the molar mass of the structure shown.

Tests used:
Enterococcus = assay: Antibacterial activity against vancomycin-susceptible Enterococcus; assay type: functional
How it was run: (§1)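 MIC by CLSI broth microdilution in frozen microtiter trays holding serial dilutions of each agent, prepared from standard laboratory powders. E. faecalis ATCC 29212 and ATCC 51299, S. aureus ATCC 29213 and S. pneumoniae ATCC 49619 run in parallel as quality-control strains. Comparator susceptibility interpreted with CLSI breakpoints.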

Staphylococcus aureus [1] = assay: Antibacterial activity against methicillin-resistant Staphylococcus aureus clinical isolate by broth microdilution method; assay type: functional
How it was run: (§2)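 MICs by CLSI broth microdilution in frozen trays pre-loaded with serial dilutions of each agent. Quality-control strains run in parallel: E. faecalis ATCC 29212 and ATCC 51299, S. aureus ATCC 29213, S. pneumoniae ATCC 49619. Comparator susceptibility categories follow CLSI breakpoints. Methicillin resistance in staphylococci assigned from the oxacillin MIC.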

[2] = tested on: Staphylococcus saprophyticus; assay: Antibacterial activity against methicillin-susceptible coagulase-negative Staphylococcus saprophyticus clinical isolate by broth microdilution method; assay type: functional; how it was run: as §2
Staphylococcus xylosus = assay: Antibacterial activity against methicillin-susceptible coagulase-negative Staphylococcus xylosus clinical isolate by broth microdilution method; assay type: functional; how it was run: as §2
[3] = tested on: Staphylococcus saprophyticus; assay: Antibacterial activity against methicillin-resistant coagulase-negative Staphylococcus saprophyticus clinical isolate by broth microdilution method; assay type: functional; how it was run: as §2
Enterococcus faecalis [4] = assay: Antibacterial activity against vancomycin-susceptible Enterococcus faecalis clinical isolate by broth microdilution method; assay type: functional; how it was run: as §2
Enterococcus faecium [5] = assay: Antibacterial activity against vancomycin-susceptible Enterococcus faecium clinical isolate by broth microdilution method; assay type: functional; how it was run: as §1
Enterococcus faecium [6] = assay: Antibacterial activity against vancomycin- and teichoplanin-nonsusceptible Enterococcus faecium clinical isolate by broth microdilution method; assay type: functional; how it was run: as §2
Streptococcus pyogenes = assay: Antibacterial activity against Streptococcus pyogenes clinical isolate by broth microdilution method; assay type: functional; how it was run: as §1
Streptococcus sp. = assay: Antibacterial activity against Streptococcus sp. Group F clinical isolate by broth microdilution method; assay type: functional
How it was run: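 MIC by CLSI broth microdilution in frozen microtiter trays holding serial dilutions of each agent, prepared from standard laboratory powders. Comparator susceptibility interpreted with CLSI breakpoints.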

[7] = tested on: Streptococcus intermedius; assay: Antibacterial activity against Streptococcus intermedius clinical isolate by broth microdilution method; assay type: functional; how it was run: as §1
Streptococcus oralis = assay: Antibacterial activity against Streptococcus oralis clinical isolate by broth microdilution method; assay type: functional; how it was run: as §1
Streptococcus pneumoniae = assay: Antibacterial activity against penicillin susceptible Streptococcus pneumoniae clinical isolate by broth microdilution method; assay type: functional; how it was run: as §2
Staphylococcus aureus [8] = assay: Antibacterial activity against daptomycin-nonsusceptible Staphylococcus aureus isolate 1171055 by broth microdilution method; assay type: functional; how it was run: as §2
Staphylococcus aureus [9] = assay: Antibacterial activity against daptomycin-nonsusceptible Staphylococcus aureus isolate 1171063 by broth microdilution method; assay type: functional; how it was run: as §2
Staphylococcus aureus [10] = assay: Antibacterial activity against daptomycin-nonsusceptible Staphylococcus aureus isolate 1176127 by broth microdilution method; assay type: functional; how it was run: as §2
Staphylococcus aureus [11] = assay: Antibacterial activity against vancomycin-intermediate methicillin-resistant Staphylococcus aureus NRS74 by broth microdilution method; assay type: functional
How it was run: (§3)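 VISA and VRSA strains from the NARSA repository were tested separately from the surveillance isolates. MICs by CLSI broth microdilution in frozen trays with serial dilutions. Quality-control strains run in parallel. Susceptibility categories follow CLSI breakpoints, and methicillin resistance was assigned from the oxacillin MIC.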

Staphylococcus aureus [12] = assay: Antibacterial activity against vancomycin-intermediate methicillin-resistant Staphylococcus aureus NRS118 by broth microdilution method; assay type: functional; how it was run: as §3
Staphylococcus aureus [13] = assay: Antibacterial activity against vancomycin-intermediate methicillin-resistant Staphylococcus aureus NRS1 by broth microdilution method; assay type: functional; how it was run: as §3
Staphylococcus aureus [14] = assay: Antibacterial activity against vancomycin-intermediate methicillin-resistant Staphylococcus aureus NRS12 by broth microdilution method; assay type: functional; how it was run: as §3
Staphylococcus aureus [15] = assay: Antibacterial activity against vancomycin-intermediate methicillin-susceptible Staphylococcus aureus NRS56 by broth microdilution method; assay type: functional; how it was run: as §3
Staphylococcus aureus [16] = assay: Antibacterial activity against vancomycin-, methicillin-resistant Staphylococcus aureus VRS2 by broth microdilution method; assay type: functional; how it was run: as §3
Enterococcus faecium [17] = assay: Antibacterial activity against linezolid/daptomycin-nonsusceptible vancomycin-susceptible Enterococcus faecium clinical isolate by broth microdilution method; assay type: functional; how it was run: as §2
Enterococcus faecium [18] = assay: Antibacterial activity against linezolid/daptomycin-nonsusceptible vancomycin-resistant Enterococcus faecium clinical isolate by broth microdilution method; assay type: functional; how it was run: as §2
Enterococcus faecalis [19] = assay: Antibacterial activity against linezolid/daptomycin-nonsusceptible vancomycin-susceptible Enterococcus faecalis clinical isolate by broth microdilution method; assay type: functional; how it was run: as §2
Staphylococcus aureus [20] = assay: Antibacterial activity against daptomycin-nonsusceptible Staphylococcus aureus isolate 1285404 by broth microdilution method

Row | Structure (SMILES) | MIC50 (Staphylococcus aureus [1]) | MIC90 (Staphylococcus aureus [1]) | MIC50 [2] | MIC90 [2] | MIC50 (Staphylococcus xylosus) | MIC90 (Staphylococcus xylosus) | MIC50 [3] | MIC90 [3] | MIC50 (Enterococcus faecalis [4]) | MIC90 (Enterococcus faecalis [4]) | MIC50 (Enterococcus faecium [5]) | MIC90 (Enterococcus faecium [5]) | MIC50 (Enterococcus faecium [6]) | MIC90 (Enterococcus faecium [6]) | MIC50 (Streptococcus pyogenes) | MIC90 (Streptococcus pyogenes) | MIC (Streptococcus sp.) | MIC50 (Streptococcus sp.) | MIC90 (Streptococcus sp.) | MIC50 [7] | other results
1 | CCCCCCCCCCNCCN[C@@]1(C)C[C@H](O[C@H]2[C@H](Oc3c4cc5cc3Oc3ccc(cc3Cl)[C@@H](O)[C@@H](NC(=O)[C@@H](CC(C)C)NC)C(=O)N[C@@H](CC(N)=O)C(=O)N[C@H]5C(=O)N[C@H]3C(=O)N[C@H](C(=O)N[C@H](C(=O)O)c5cc(O)c(CNCP(=O)(O)O)c(O)c5-c5cc3ccc5O)[C@H](O)c3ccc(c(Cl)c3)O4)O[C@H](CO)[C@@H](O)[C@@H]2O)O[C@@H](C)[C@H]1O [TELAVANCIN] | 0.25 µg/mL (≈ 0.142 µM) | 0.25 µg/mL (≈ 0.142 µM) | 0.25 µg/mL (≈ 0.142 µM) | 0.5 µg/mL (≈ 0.285 µM) | 0.25 µg/mL (≈ 0.142 µM) | 0.5 µg/mL (≈ 0.285 µM) | 0.25 µg/mL (≈ 0.142 µM) | 0.5 µg/mL (≈ 0.285 µM) | 0.5 µg/mL (≈ 0.285 µM) | 1 µg/mL (≈ 0.57 µM) | 0.12 µg/mL (≈ 0.0684 µM) | 0.25 µg/mL (≈ 0.142 µM) | 4 µg/mL (≈ 2.28 µM) | 8 µg/mL (≈ 4.56 µM) | 0.03 µg/mL (≈ 0.0171 µM) | 0.06 µg/mL (≈ 0.0342 µM) | 0.03 µg/mL (≈ 0.0171 µM) | 0.03 µg/mL (≈ 0.0171 µM) | 0.06 µg/mL (≈ 0.0342 µM) | 0.03 µg/mL (≈ 0.0171 µM) | MIC90 (Enterococcus): 1 µg/mL (≈ 0.57 µM); MIC90 [7]: 0.12 µg/mL (≈ 0.0684 µM); MIC50 (Streptococcus oralis): 0.03 µg/mL (≈ 0.0171 µM); MIC90 (Streptococcus oralis): 0.12 µg/mL (≈ 0.0684 µM); MIC50 (Streptococcus pneumoniae): 0.015 µg/mL (≈ 0.00854 µM); MIC90 (Streptococcus pneumoniae): 0.03 µg/mL (≈ 0.0171 µM); MIC (Staphylococcus aureus [8]): 0.5 µg/mL (≈ 0.285 µM); MIC (Staphylococcus aureus [9]): 0.5 µg/mL (≈ 0.285 µM); MIC (Staphylococcus aureus [10]): 0.5 µg/mL (≈ 0.285 µM); MIC (Staphylococcus aureus [11]): 1 µg/mL (≈ 0.57 µM); MIC (Staphylococcus aureus [12]): 0.5 µg/mL (≈ 0.285 µM); MIC (Staphylococcus aureus [13]): 0.5 µg/mL (≈ 0.285 µM); MIC (Staphylococcus aureus [14]): 0.5 µg/mL (≈ 0.285 µM); MIC (Staphylococcus aureus [15]): 1 µg/mL (≈ 0.57 µM); MIC (Staphylococcus aureus [16]): 1 µg/mL (≈ 0.57 µM); MIC (Enterococcus faecium [17]): 0.06 µg/mL (≈ 0.0342 µM); MIC (Enterococcus faecium [18]): 2 µg/mL (≈ 1.14 µM); MIC (Enterococcus faecalis [19]): 1 µg/mL (≈ 0.57 µM); MIC (Staphylococcus aureus [20]): 0.25 µg/mL (≈ 0.142 µM)
2 | CN[C@H](CC(C)C)C(=O)N[C@H]1C(=O)N[C@@H](CC(N)=O)C(=O)N[C@H]2C(=O)N[C@H]3C(=O)N[C@H](C(=O)N[C@H](C(=O)O)c4cc(O)cc(O)c4-c4cc3ccc4O)[C@H](O)c3ccc(c(Cl)c3)Oc3cc2cc(c3O[C@@H]2O[C@H](CO)[C@@H](O)[C@H](O)[C@H]2O[C@H]2C[C@](C)(N)[C@H](O)[C@H](C)O2)Oc2ccc(cc2Cl)[C@H]1O [VANCOMYCIN] | 1 µg/mL (≈ 0.69 µM) | 1 µg/mL (≈ 0.69 µM) | 1 µg/mL (≈ 0.69 µM) | 2 µg/mL (≈ 1.38 µM) | 1 µg/mL (≈ 0.69 µM) | 2 µg/mL (≈ 1.38 µM) | 2 µg/mL (≈ 1.38 µM) | 2 µg/mL (≈ 1.38 µM) | 1 µg/mL (≈ 0.69 µM) | 2 µg/mL (≈ 1.38 µM) | ≤ 0.5 µg/mL | 1 µg/mL (≈ 0.69 µM) | 512 µg/mL (≈ 353 µM) | 512 µg/mL (≈ 353 µM) | 0.25 µg/mL (≈ 0.173 µM) | 0.5 µg/mL (≈ 0.345 µM) | 0.25 µg/mL (≈ 0.173 µM) | 0.25 µg/mL (≈ 0.173 µM) | 0.5 µg/mL (≈ 0.345 µM) | 0.5 µg/mL (≈ 0.345 µM) | MIC (Enterococcus faecium [5]): ≤ 0.5 µg/mL; MIC (Streptococcus pyogenes): 0.25 µg/mL (≈ 0.173 µM); MIC90 [7]: 0.5 µg/mL (≈ 0.345 µM); MIC50 (Streptococcus oralis): 0.5 µg/mL (≈ 0.345 µM); MIC90 (Streptococcus oralis): 0.5 µg/mL (≈ 0.345 µM); MIC50 (Streptococcus pneumoniae): 0.25 µg/mL (≈ 0.173 µM); MIC90 (Streptococcus pneumoniae): 0.5 µg/mL (≈ 0.345 µM); MIC (Staphylococcus aureus [16]): 32 µg/mL (≈ 22.1 µM)
